How the values were obtained:
Cannabinoid receptor 2 [1] = target: T1, Cannabinoid receptor 2 (Homo sapiens, UniProt P34972); experiment: Displacement of [3H]CP-55940 from human recombinant CB2 receptor expressed in HEK293 cells; format: cell-based
Cannabinoid receptor 1 = Cannabinoid receptor 1 (Homo sapiens, UniProt P21554); experiment: Displacement of [3H]CP-55940 from human recombinant CB1 receptor expressed in CHO cells; format: cell-based; settings: read-out: Ki
Homo sapiens = species: Homo sapiens; experiment: Selectivity ratio of Ki for human recombinant CB1 receptor to Ki for human recombinant CB2 receptor
Procedure, shortened: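 Membranes were from HEK cells stably expressing human CB2 and CHO cells stably expressing human CB1. Competition was run against 0.5 nM [3H]CP-55,940 in 50 mM Tris-HCl pH 7.4, 2.5 mM EDTA, 5 mM MgCl2, 0.05% fatty-acid-free BSA, for 90 min at 30 °C, then filtered. Nonspecific binding was set with 10 μM unlabeled CP-55,940. Ki came from one-site fits. Mean ± SEM, ≥3 experiments in duplicate.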

Cannabinoid receptor 2 [2] = target: T1, Cannabinoid receptor 2; experiment: Agonist activity at human recombinant CB2 receptor expressed in HEK293 cells coexpressing Galphaq/o5 assessed as calcium mobilization by FLIPR assay; format: functional, cell-based
Procedure, shortened: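 HEK cells stably coexpressing human CB2 and chimeric Gαq/o5 were seeded at 75 000 cells/well the day before and loaded with no-wash calcium dye. Mean ± SEM, ≥3 experiments in duplicate.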

Cannabinoid receptor 2 [3] = target: T1, Cannabinoid receptor 2; experiment: Agonist activity at human recombinant CB2 receptor expressed in HEK293 cells coexpressing Galphaq/o5 assessed as calcium mobilization by FLIPR assay relative to CP-55940; format: functional, cell-based
Procedure, shortened: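 HEK cells stably coexpressing human CB2 and chimeric Gαq/o5 were seeded at 75 000 cells/well the day before and loaded with no-wash calcium dye. […] Mean ± SEM, ≥3 experiments in duplicate.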

T1 sequence (P34972 whole entry): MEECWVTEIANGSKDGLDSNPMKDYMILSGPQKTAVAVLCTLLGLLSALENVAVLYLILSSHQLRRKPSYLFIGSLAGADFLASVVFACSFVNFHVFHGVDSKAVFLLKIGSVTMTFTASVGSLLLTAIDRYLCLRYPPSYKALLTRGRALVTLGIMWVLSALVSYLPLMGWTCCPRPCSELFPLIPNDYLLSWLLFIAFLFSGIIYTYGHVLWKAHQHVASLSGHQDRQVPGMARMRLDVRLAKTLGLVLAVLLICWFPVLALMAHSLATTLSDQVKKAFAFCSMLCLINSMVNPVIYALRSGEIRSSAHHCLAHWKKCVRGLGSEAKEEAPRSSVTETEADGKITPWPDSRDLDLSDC
Cannabinoid receptor 1, sequence (P21554 whole entry): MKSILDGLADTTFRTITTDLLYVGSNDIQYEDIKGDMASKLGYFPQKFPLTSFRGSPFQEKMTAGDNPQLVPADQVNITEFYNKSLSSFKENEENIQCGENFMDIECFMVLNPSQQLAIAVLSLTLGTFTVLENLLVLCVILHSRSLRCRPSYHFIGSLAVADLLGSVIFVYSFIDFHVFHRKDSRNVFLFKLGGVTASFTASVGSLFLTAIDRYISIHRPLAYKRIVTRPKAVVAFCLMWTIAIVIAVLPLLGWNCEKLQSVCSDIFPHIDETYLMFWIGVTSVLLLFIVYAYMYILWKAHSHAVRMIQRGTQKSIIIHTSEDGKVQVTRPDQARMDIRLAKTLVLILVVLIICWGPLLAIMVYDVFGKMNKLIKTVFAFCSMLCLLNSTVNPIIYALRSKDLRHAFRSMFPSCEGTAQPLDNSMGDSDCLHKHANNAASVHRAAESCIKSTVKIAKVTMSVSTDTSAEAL

SMILES	pKi (Cannabinoid receptor 2 [1]; hek293)	Ki (Cannabinoid receptor 2 [1]; read-out: Ki) [nM]	Ki (Cannabinoid receptor 1) [nM]	Ratio Ki (Homo sapiens)	EC50 (Cannabinoid receptor 2 [2]) [nM]	Activity (Cannabinoid receptor 2 [3]) [%]	Ki (Cannabinoid receptor 2 [1]; hek293, read-out: Ki) [nM]	Ki (Cannabinoid receptor 2 [1]; read-out: pKi (converted)) [nM]
CC1(C)C(C(=O)c2cn(CCC(=O)O)c3ccccc23)C1(C)C	< 6	> 1000	> 10000	–	–	–	–	–
CC1(C)C(C(=O)c2cn(CCc3ccncc3)c3ccccc23)C1(C)C	–	31	2200	71	162	100	–	–
O=C(c1cn(CCN2CCOCC2)c2ccccc12)C12CC3CC(CC1C3)C2	–	23	> 10000	> 435	68	66	–	–
CC1(C)C(C(=O)c2cn(CCc3ccsc3)c3ccccc23)C1(C)C	–	1.8	148	82	70	108	–	–
CC1(C)C(C(=O)c2cn(CCn3cccc3)c3ccccc23)C1(C)C	–	1.8	310	172	54	97	–	–
COC(=O)CCn1cc(C(=O)C2C(C)(C)C2(C)C)c2ccccc21	–	2.9	1830	631	17	109	–	–
CN1CCCC1CCn1cc(C(=O)C2C(C)(C)C2(C)C)c2ccccc21 (configuration not stated)	< 6	> 1000	> 10000	–	–	–	–	–
CCCCn1cc(C(=O)C2C(C)(C)C2(C)C)c2ccccc21	–	2	91	46	5	102	–	–
CN1CCCCC1Cn1cc(C(=O)c2cc([N+](=O)[O-])ccc2I)c2ccccc21 (configuration not stated)	7.94	–	–	110	–	–	–	–
CSCCCCn1cc(C(=O)C2C(C)(C)C2(C)C)c2ccccc21	–	0.4	39	98	22	74	–	–
CC1(C)C(C(=O)c2cn(CCN3C(=O)CCC3=O)c3ccccc23)C1(C)C	–	170	> 10000	> 59	77	34	–	–
CC(C)[C@H]1CC[C@H](C(=O)c2cn(CCN3CCOCC3)c3ccccc23)CC1	–	190	> 10000	> 53	> 10000	–	–	–
CN1CCC(CCn2cc(C(=O)C3C(C)(C)C3(C)C)c3ccccc32)CC1	< 6	> 1000	> 10000	–	–	–	–	–
O=C(c1cn(CCN2CCOCC2)c2ccccc12)C1CCCC1	–	–	> 10000	–	819	35	> 1000	> 1000
CC1(C)C(C(=O)c2cn(CCC3CCOCC3)c3ccccc23)C1(C)C	–	2.8	92	33	15	90	–	–
O=C(c1cn(CCN2CCOCC2)c2ccccc12)C1CCC1	–	–	> 10000	–	> 10000	–	> 1000	> 1000
CC(=O)CCCCn1cc(C(=O)C2C(C)(C)C2(C)C)c2ccccc21	–	0.99	380	384	6	89	–	–
CC1(C)C(C(=O)c2cn(CCc3cccnc3)c3ccccc23)C1(C)C	–	20	> 10000	> 500	62	78	–	–
Cc1ncsc1CCn1cc(C(=O)C2C(C)(C)C2(C)C)c2ccccc21	–	18	2000	111	49	49	–	–
CC1(C)C(C(=O)c2cn(CCc3ccccn3)c3ccccc23)C1(C)C	–	68	1900	28	542	59	–	–
CC1(C)C(C(=O)c2cn(C[C@@H]3CCCO3)c3ccccc23)C1(C)C	–	3.3	220	67	14	117	–	–
O=C(c1cn(CC2CCOCC2)c2ccccc12)C12CC3CC(CC(C3)O1)C2	–	5.9	538	91	8	97	–	–
O=C(c1cn(CCN2CCOCC2)c2ccccc12)C1CCCCC1	–	138	1630	12	86	44	–	–
CC1(C)C(C(=O)c2cn(C(=O)CC3CCOCC3)c3ccccc23)C1(C)C	< 6	> 1000	> 10000	–	–	–	–	–
O=C(c1cn(CC2CCOCC2)c2ccccc12)C1CCCC1	–	11	131	12	20	64	–	–

SMILES	pKi (Cannabinoid receptor 2 [1]; hek293)	Ki (Cannabinoid receptor 2 [1]; read-out: Ki) [nM]	Ki (Cannabinoid receptor 1) [nM]	Ratio Ki (Homo sapiens)	EC50 (Cannabinoid receptor 2 [2]) [nM]	Activity (Cannabinoid receptor 2 [3]) [%]	Ki (Cannabinoid receptor 2 [1]; hek293, read-out: Ki) [nM]	Ki (Cannabinoid receptor 2 [1]; read-out: pKi (converted)) [nM]
CC1(C)C(C(=O)c2cn(CC3OCCO3)c3ccccc23)C1(C)C	–	1	280	280	7	133	–	–
CC1(C)C(C(=O)c2cn(CCCN3CCOCC3)c3ccccc23)C1(C)C	< 6	> 1000	> 10000	–	1520	56	–	–
CC1(C(=O)c2cn(CCN3CCOCC3)c3ccccc23)CC1(Cl)Cl (configuration not stated)	< 6	> 1000	> 10000	–	716	33	–	–
COCCn1cc(C(=O)C2C(C)(C)C2(C)C)c2ccccc21	–	3.1	710	229	14	117	–	–
CC1(C)C(C(=O)c2cn(CCN3CCCC3)c3ccccc23)C1(C)C	–	5.8	> 10000	> 1720	70	84	–	–
CC1(C)C(C(=O)c2cn(Cc3ccccc3)c3ccccc23)C1(C)C	–	8.2	210	26	93	59	–	–
CC1(C)C(C(=O)c2cn(CCCCCO)c3ccccc23)C1(C)C	–	0.71	680	958	11	79	–	–
CC1(C)C(C(=O)c2cn(CCN3CCNCC3)c3ccccc23)C1(C)C	< 6	> 1000	> 10000	–	2200	30	–	–
CC1(C)C(C(=O)c2cn(Cc3ccncc3)c3ccccc23)C1(C)C	–	3.7	48	13	30	99	–	–
O=C(c1cn(CCN2CCOCC2)c2ccccc12)[C@@H]1CC12CCCCC2	–	35	3060	87	42	50	–	–
CC[C@H]1CC[C@H](C(=O)c2cn(CCN3CCOCC3)c3ccccc23)CC1	–	16	616	39	85	59	–	–
CC1(C(=O)c2cn(CC3CCOCC3)c3ccccc23)CC1(Cl)Cl (configuration not stated)	–	181	3360	19	782	32	–	–
CCCCCn1cc(C(=O)C2C(C)(C)C2(C)C)c2ccccc21	–	1.8	150	83	29	93	–	–
CC1(C)C(C(=O)c2cn(CCCO)c3ccccc23)C1(C)C	–	2.1	2200	1050	27	140	–	–
CC1(C)C(C(=O)c2cn(C[C@H]3CCCO3)c3ccccc23)C1(C)C	–	3.8	720	189	11	99	–	–
CC1(C)C(C(=O)c2cn(CCN3CCCC3=O)c3ccccc23)C1(C)C	–	55	> 10000	> 182	55	97	–	53.7
CC1(C)C(C(=O)c2cn(Cc3cccnc3)c3ccccc23)C1(C)C	–	30	2030	68	75	103	–	–
CN1CCN(CCn2cc(C(=O)C3C(C)(C)C3(C)C)c3ccccc32)CC1	< 6	> 1000	2150	–	–	–	–	–
CC1(C)C(C(=O)c2cn(CCCC(F)(F)F)c3ccccc23)C1(C)C	–	0.09	15	167	6	104	–	–
CC1(C)C(C(=O)c2cn(CCN3CCCCCC3)c3ccccc23)C1(C)C	–	26	790	30	1020	49	–	–
O=C(c1cn(CC2CCOCC2)c2ccccc12)[C@@H]1CC12CCCCC2	–	2.6	62	24	14	86	–	–
CCCn1cc(C(=O)C2C(C)(C)C2(C)C)c2ccccc21	–	9.2	4300	467	36	114	–	–
CC1(C)C(C(=O)c2cn(CCC3CCNCC3)c3ccccc23)C1(C)C	< 6	> 1000	> 10000	–	–	–	–	–
CC1(C)C(C(=O)c2cn(CCN)c3ccccc23)C1(C)C	< 6	> 1000	> 10000	–	> 10000	–	–	–
CC1(C)C(C(=O)c2cn(CCC(N)=O)c3ccccc23)C1(C)C	–	220	> 10000	–	294	107	–	–

Source: ChEMBL document CHEMBL1156767, “Indol-3-ylcycloalkyl ketones: effects of N1 substituted indole side chain variations on CB(2) cannabinoid receptor activity” (J Med Chem, 2010)
